This is an account of results in ChEMBL document CHEMBL1139000, “N-Glycosyl-thiophene-2-carboxamides: effects on endothelial cell growth in the presence and absence of bFGF--a significant increase in potency using per-O-acetylated sugar analogues” (2006).

Experiment [1] relates to AEC. Nature of the experiment: Antiproliferative activity against 10% FBS-induced BAEC at 500 uM after 24 hrs assessed by inhibition of [3H]thymidine uptake relative to control. Details: scale not given: the % may be the effect or the level left. The format is functional, Bos taurus. The procedure, abridged: (§1)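 Bovine aortic endothelial cells seeded at 30,000 cells/well in complete medium (10% foetal bovine serum) and allowed 24 h adhesion. Compounds then added and cells cultured 20 h at 37 °C, 5% CO2. [3H]thymidine pulse for a further 4 h (24 h total exposure). Cells lysed with 0.1 N NaOH and incorporated label counted by scintillation. Values are % of control-treated cells, mean ± SEM of three separate experiments, each in triplicate.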

Experiment [2] relates to AEC. Nature of the experiment: Antiproliferative activity against 10% FBS-induced BAEC upto 80 uM after 24 hrs assessed by inhibition of [3H]thymidine uptake. The format is functional, cell-based. The settings on record: Bos taurus. The procedure, abridged: as §1
In experiment [3] the test system is AEC. As to the kind of experiment: Antiproliferative activity against bFGF-stimulated BAEC at 80 uM after 48 hrs assessed by inhibition of [3H]thymidine uptake. The format is functional, cell-based. The settings on record: Bos taurus. The procedure, abridged:
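BAECs seeded at 30,000 cells/well and starved 24 h in 0.5% foetal bovine serum. Then incubated 48 h with bFGF (10 ng/mL) with or without compound. [3H]thymidine (2 µCi/mL) added for the last 4 h. Lysis in 0.1 N NaOH, scintillation counting. Triplicate values from three separate experiments; Student's t test against control and against bFGF treatment.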

Experiment [4] has as its system AEC. As to the kind of experiment: Antiproliferative activity against 10% FBS-induced BAEC at 80 uM after 24 hrs assessed by inhibition of [3H]thymidine uptake. The format is functional, Bos taurus. Details: scale not given: the % may be the effect or the level left. In a few lines:
as §1

The test system of experiment [5] is AEC. As to the kind of experiment: Antiproliferative activity against 10% FBS-induced BAEC at 3.3 uM after 24 hrs assessed by inhibition of [3H]thymidine uptake. Format: functional, cell-based. The settings on record: Bos taurus. The procedure, abridged: as §1
In experiment [6] the test system is AEC. Nature of the experiment: Antiproliferative activity against 10% FBS-induced BAEC at 16 uM after 24 hrs assessed by inhibition of [3H]thymidine uptake. Format: functional, Bos taurus. Details: scale not given: the % may be the effect or the level left. The procedure, abridged:
as §1

Experiment [7] concerns AEC. As to the kind of experiment: Antiproliferative activity against 10% FBS-induced BAEC at 500 uM after 24 hrs assessed by inhibition of [3H]thymidine uptake. Details: scale not given: the % may be the effect or the level left. Format: functional, Bos taurus. The procedure, abridged: as §1
Experiment [8] deals with AEC. Nature of the experiment: Antiproliferative activity against 10% FBS-induced BAEC at 100 uM after 24 hrs assessed by inhibition of [3H]thymidine uptake. The format is functional, Bos taurus. Details: scale not given: the % may be the effect or the level left. The procedure, abridged: as §1

The structures appear in SMILES notation. Calls of active or inactive are those of the source. No cut-off for these calls is given here.

With `C#Cc1csc(C(=O)N[C@@H]2O[C@H](CO)[C@@H](O)[C@H](O)[C@H]2O)c1`, the Activity in experiment [1] stood at 71%.
The molecule `Cc1ccc(C(=O)N[C@@H]2O[C@H](CO)[C@@H](O)[C@H](O)[C@H]2O)s1` showed an Activity in experiment [1] of 83%.
Regarding `O=C(N[C@@H]1O[C@H](CO)[C@@H](O)[C@H](O)[C@H]1O)c1ccc(Br)s1`, the Activity in experiment [1] is on record as 65%.
As to `CCc1ccc(C(=O)N[C@@H]2O[C@H](CO)[C@@H](O)[C@H](O)[C@H]2O)s1`, the Activity in experiment [1] is given as 80.3%. The result in experiment [2] was inactive.
In turn, `Cc1ccsc1C(=O)N[C@@H]1O[C@H](CO)[C@@H](O)[C@H](O)[C@H]1O` yielded an Activity in experiment [1] of 84%.
Take `CCc1ccc(C(=O)N[C@@H]2O[C@H](COC(C)=O)[C@@H](OC(C)=O)[C@H](OC(C)=O)[C@H]2OC(C)=O)s1`: in experiment [3], the result was Active. For the same molecule, the Activity in experiment [4] was found to be 41%; in experiment [6] it was 21%. In addition, the outcome in experiment [5] was inactive.
Consider `O=C(N[C@@H]1O[C@H](CO)[C@@H](O)[C@H](O)[C@H]1O)c1sccc1Br`, for which the Activity in experiment [7] worked out at 25%; in experiment [1] it was 75.4%; in experiment [8] it was 10%.
In turn, `C#Cc1ccsc1C(=O)N[C@@H]1O[C@H](CO)[C@@H](O)[C@H](O)[C@H]1O` registered an Activity in experiment [1] of 79.75%.
Take `O=C(N[C@@H]1O[C@H](CO)[C@@H](O)[C@H](O)[C@H]1O)c1cccs1`: the result in experiment [1] (Bos taurus) was inactive.
